Measured values reported in ChEMBL document CHEMBL3769315 (J Med Chem, 2016).
Converted amounts (≈) assume the structure as drawn.

How the values were obtained:
HepG2 = experiment: Cytotoxicity against human HepG2 cells assessed as ATP level by luminescence analysis
Hepatitis C virus [1] = experiment: microbe, parasite or virus in culture; type: functional, Hepacivirus hominis; conditions: Huh-7, 48 h
Hepatocyte = conditions: human, hepatocytes
Murine leukemia virus [2] = experiment: Antiviral activity against Murine leukemia virus pseudoparticle infected in human Huh7.5.1 cells at 10 uM after 4 hrs by luciferase reporter gene assay; type: functional; conditions: Huh-7, 4 h
[3] = Solubility of compound in phosphate buffer at pH 7.4
Hepatitis C virus [4] = experiment: Antiviral activity against HCV genotype 1a pseudoparticle infected in human Huh7.5.1 cells assessed as inhibition of virus entry at 10 uM after 4 hrs by luciferase reporter gene assay; type: functional, Hepacivirus hominis; conditions: subtype 1a, Huh-7, 4 h
[5] = AUCinfinity in CD-1 mouse plasma at 50 mg/kg, ip after 24 hrs by UPLC-MS/MS analysis; type: ADME, organism-based; parameters: dose 50 mg/kg, route intraperitoneal, time infinity
Hepatitis C virus [6] = experiment: Antiviral activity against HCV genotype 1b pseudoparticle infected in human Huh7.5.1 cells assessed as inhibition of virus entry at 10 uM after 4 hrs by luciferase reporter gene assay; type: functional, Hepacivirus hominis; conditions: Huh-7, 4 h
[7] = AUClast in CD-1 mouse liver at 50 mg/kg, ip after 24 hrs by UPLC-MS/MS analysis; type: ADME, organism-based; parameters: dose 50 mg/kg, time < 24 hr, route intraperitoneal
histamine H1 receptor = histamine H1 receptor (Homo sapiens, UniProt P35367); experiment: in vitro; conditions: PathHunter cells
histamine H1 receptor, sequence (P35367 whole entry): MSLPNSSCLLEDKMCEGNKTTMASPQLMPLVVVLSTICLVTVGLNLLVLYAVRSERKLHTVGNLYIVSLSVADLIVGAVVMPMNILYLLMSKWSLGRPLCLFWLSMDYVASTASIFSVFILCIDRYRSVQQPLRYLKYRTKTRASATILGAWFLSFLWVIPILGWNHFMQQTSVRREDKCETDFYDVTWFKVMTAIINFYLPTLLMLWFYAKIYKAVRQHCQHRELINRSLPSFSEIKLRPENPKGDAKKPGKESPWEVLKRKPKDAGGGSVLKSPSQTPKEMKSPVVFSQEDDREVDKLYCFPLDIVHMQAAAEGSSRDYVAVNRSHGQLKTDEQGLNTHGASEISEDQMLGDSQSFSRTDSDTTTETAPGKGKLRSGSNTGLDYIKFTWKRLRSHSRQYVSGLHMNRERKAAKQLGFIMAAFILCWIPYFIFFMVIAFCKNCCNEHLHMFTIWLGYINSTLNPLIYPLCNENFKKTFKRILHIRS

[8] = tested on: Vesicular stomatitis virus; experiment: Antiviral activity against Vesicular stomatitis virus G pseudoparticle infected in human Huh7.5.1 cells at 10 uM after 4 hrs by luciferase reporter gene assay; type: functional; conditions: Huh-7, 4 h
Hepatitis C virus [9] = experiment: microbe, parasite or virus in culture; type: functional, organism-based, Hepacivirus hominis; conditions: JFH-1, Huh-7.5.1, 48 h
[10] = Cmax in CD-1 mouse liver at 50 mg/kg, ip after 24 hrs by UPLC-MS/MS analysis; type: ADME, organism-based; parameters: dose 50 mg/kg, route intraperitoneal
[11] = Cytotoxicity against human Huh7.5.1 cells assessed as ATP level by luminescence analysis; conditions: huh-7
Hepatitis C virus [12] = experiment: Antiviral activity against HCV genotype 2a assessed as inhibition of RNA replication at 10 uM by cell-based replicon assay; type: functional, Hepacivirus hominis
Procedure, shortened: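 GT 2a subgenomic replicon cells were plated at 10^4/well and incubated overnight. They were then treated with compound (10 μM, or 3.2 or 1 μM for some compounds) for 48 h. Luciferase activity was read and expressed as % of DMSO.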

Dengue virus = experiment: microbe, parasite or virus in culture
Hepatitis B virus = experiment: microbe, parasite or virus in culture
Vaccinia virus = experiment: microbe, parasite or virus in culture; conditions: Orthopoxvirus vaccinia
Influenza A virus = experiment: microbe, parasite or virus in culture; conditions: H1N1
Tacaribe virus = experiment: microbe, parasite or virus in culture; conditions: Mammarenavirus tacaribeense
SARS-CoV = experiment: microbe, parasite or virus in culture; conditions: Severe acute respiratory syndrome-related coronavirus
Hepatitis C virus [13] = experiment: microbe, parasite or virus in culture
[14] = tested on: Respiratory syncytial virus; experiment: microbe, parasite or virus in culture; conditions: human respiratory syncytial virus
Poliovirus 3 = experiment: microbe, parasite or virus in culture; conditions: Enterovirus C
[15] = tested on: Venezuelan equine encephalitis virus; experiment: microbe, parasite or virus in culture
Rift Valley fever virus = experiment: microbe, parasite or virus in culture
Human alphaherpesvirus 1 = experiment: microbe, parasite or virus in culture
Human betaherpesvirus 5 = experiment: microbe, parasite or virus in culture
Liver microsome [16] = experiment: Metabolic stability in rat liver microsomes assessed as half life by LC-MS/MS analysis in presence of NADPH
Mus musculus = experiment: Hepatotoxicity in CD-1 mouse serum assessed as ALT level at 10 mg/kg, ip by UPLC-MS/MS analysis; type: toxicity, organism-based; conditions: in vivo
Procedure, shortened: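 ALT was measured in serum from the mouse PK study: male CD-1 mice, single 10 mg/kg i.p. dose in 10% PEG300 / 90% of 30% HP-β-CD, samples from 0.083 to 24 h. A vehicle-only dosing group served as control. Individual mice were plotted, with mean ± SEM.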

Liver microsome [17] = experiment: Metabolic stability in human liver microsomes assessed as half life by LC-MS/MS analysis in presence of NADPH
Liver = experiment: Half life of compound in CD-1 mouse liver at 10 mg/kg, ip by UPLC-MS/MS analysis; type: ADME, organism-based; conditions: mouse, in vivo
Procedure, shortened: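 Male CD-1 mice (~35 g) got a single i.p. dose of 10 mg/kg, prepared fresh at 2 mg/mL in 10% PEG300 / 90% of 30% HP-β-CD in water. Drug was measured by UPLC-MS/MS. Parameters came from noncompartmental analysis, with AUC by the linear trapezoidal method and liver/plasma ratios taken.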

[18] = Metabolic stability in mouse liver microsomes assessed as half life by LC-MS/MS analysis in presence of NADPH
Hepatitis C virus [19] = experiment: Antiviral activity against single rounded infectious HCV infected in human Huh7.5.1 cells assessed as viral level at 3.2 uM after 48 hrs by luciferase reporter gene assay; type: functional, Hepacivirus hominis; conditions: Huh-7, 48 h
Procedure, shortened: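 Huh7.5.1 cells (10^4 cells/well, overnight) were infected with single-round infectious HCV (HCVsc) in the presence of compound. Viral level was measured by luciferase after 48 h and expressed as % of DMSO control. The assay reports inhibition of early stages before assembly.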

in vitro = conditions: human, Huh7.5.1 cells and HepG2 cells
Hepatitis C virus [20] = experiment: Antiviral activity against HCV genotype 1b pseudoparticle infected in human Huh7.5.1 cells assessed as inhibition of virus entry at 3.2 uM after 4 hrs by luciferase reporter gene assay; type: functional, Hepacivirus hominis; conditions: Huh-7, 4 h
Procedure, shortened: (§1)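 Huh7.5.1 cells seeded at 10^4 cells/well, cultured overnight, then infected for 4 h with pseudoparticles (HCVpp GT 1a or 1b, MLVpp, VSV-Gpp) while compound was present. Cells were washed and cultured 48 h, then a luciferase read-out was taken. Values are expressed as % of DMSO control. Cyclosporin A 10 μM and bafilomycin A1 10 nM were run in parallel.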

Hepatitis C virus [21] = experiment: Antiviral activity against HCV genotype 2a assessed as inhibition of RNA replication at 3.2 uM by cell-based replicon assay; type: functional, Hepacivirus hominis
Procedure, shortened: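 GT 2a subgenomic HCV replicon cells were seeded at 10^4 cells/well and incubated overnight. They were then exposed to compound for 48 h, and replication was read by luciferase activity. Results are given as % of DMSO control.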

[22] = tested on: Vesicular stomatitis virus; experiment: Antiviral activity against Vesicular stomatitis virus G pseudoparticle infected in human Huh7.5.1 cells at 3.2 uM after 4 hrs by luciferase reporter gene assay; type: functional; conditions: Huh-7, 4 h; procedure, shortened: as §1
Hepatitis C virus [23] = experiment: Antiviral activity against HCV genotype 1a pseudoparticle infected in human Huh7.5.1 cells assessed as inhibition of virus entry at 3.2 uM after 4 hrs by luciferase reporter gene assay; type: functional, Hepacivirus hominis; conditions: subtype 1a, Huh-7, 4 h; procedure, shortened: as §1
Murine leukemia virus [24] = experiment: Antiviral activity against Murine leukemia virus pseudoparticle infected in human Huh7.5.1 cells at 3.2 uM after 4 hrs by luciferase reporter gene assay; type: functional; conditions: Huh-7, 4 h; procedure, shortened: as §1

Structure (SMILES)	CC50 (HepG2)	inhibition at 10 µM (Hepatitis C virus [1])	CC50 (Hepatocyte)	inhibition at 10 µM (Murine leukemia virus [2])	solubility kinetic [3]	inhibition at 10 µM (Hepatitis C virus [4])	inhibition at 10 µM (Hepatitis C virus [6])	inhibition at 2 h, 0.01 µM (histamine H1 receptor)	inhibition at 10 µM [8]	EC50 (Hepatitis C virus [9])	CC50 [11]	inhibition at 10 µM (Hepatitis C virus [12])	t1/2 (Liver microsome [16])	t1/2 (Liver microsome [17])	t1/2 [18]	further results
CN1CCN([C@@H](c2ccccc2)c2ccc(Cl)cc2)CC1	32.3 µM	2.1%	> 31.6 µM	103%	29.3 µg/mL (≈ 97.4 µM)	107%	116%	49.5%	120%	0.24 µM	33.4 µM	101%	–	–	–	AUC(0-inf) [5]: 48.9 µM·h; AUC(0-t) at 24 h [7]: 1310 µM·h; Cmax [10]: 436 µM
CCN1CCN([C@@H](c2ccccc2)c2ccc(Cl)cc2)CC1	68.9 µM	2%	–	–	12.3 µg/mL (≈ 39.1 µM)	–	–	60.7%	–	–	40 µM	–	–	–	–	EC50 (Dengue virus): ≥ 1 µM; EC50 (Hepatitis B virus): ≥ 1 µM; EC50 (Vaccinia virus): ≥ 1 µM; EC50 (Influenza A virus): ≥ 1 µM; EC50 (Tacaribe virus): ≥ 1 µM; EC50 (SARS-CoV): ≥ 1 µM; EC50 (Hepatitis C virus [13]): ≥ 1 µM; EC50 [14]: ≥ 1 µM; EC50 (Poliovirus 3): ≥ 1 µM; EC50 [15]: ≥ 1 µM; EC50 (Rift Valley fever virus): ≥ 1 µM; EC50 (Human alphaherpesvirus 1): ≥ 1 µM; EC50 (Human betaherpesvirus 5): ≥ 1 µM
CN1CCN(C(c2ccc(Cl)cc2)c2ccc(Cl)cc2)CC1	–	12.4%	–	116%	> 49 µg/mL	76.2%	91.9%	18.5%	119%	–	–	112%	26 min	> 120 min	91 min	Activity (Mus musculus): 80 U/L; t1/2 (Liver): 510 min
NCCOCCN1CCN(C(c2ccccc2)c2ccc(Cl)cc2)CC1 (racemic)	6.17 µM	6.9%	8.98 µM	–	44.3 µg/mL (≈ 118 µM)	–	–	21.5%	–	0.0072 µM	8.18 µM	–	12.2 min	26.3 min	25 min	inhibition at 3.2 µM (Hepatitis C virus [19]): 6.9%; selectivity ratio (in vitro): < 1.8; inhibition at 3.2 µM (Hepatitis C virus [20]): 37.2%; inhibition at 3.2 µM (Hepatitis C virus [21]): 149%; inhibition at 3.2 µM [22]: 93.1%; inhibition at 3.2 µM (Hepatitis C virus [23]): 19.4%; inhibition at 3.2 µM (Murine leukemia virus [24]): 107%
